Test results published in ChEMBL document CHEMBL3272326, “Antitumor septacidin analogues” (J Med Chem, 1977).

How the values were obtained:
[1] = system: P388 (Mus musculus); test: Antitumor activity against mouse P388 cells allografted in mouse assessed as tumor growth inhibition at optimum dose administered qd from day 1 to 9 relative to control
[2] = system: P388 (Mus musculus); test: Antitumor activity against mouse P388 cells allografted in mouse assessed as optimum dose administered qd from day 1 to 9
[3] = system: L1210; test: Inhibition of RNA synthesis in mouse L1210 cells after 3 hrs by [3H]uridine incorporation assay; assay type: functional; settings: L1210, 3 h, read-out: ED50 (the source's name)
Procedure, shortened: (§1)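 Cultured lymphoid leukemia L1210 cells; nucleic acid synthesis inhibition measured by a previously reported procedure, modified by adding 1% Me2SO for solubility.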

[4] = system: L1210; test: Cytotoxicity against mouse L1210 cells; assay type: functional, cell-based; settings: read-out: I50
[5] = system: Calf thymus DNA; test: Binding affinity to calf thymus helical DNA assessed as change in melting temperature by […] analysis; assay type: nucleic-acid assay; settings: Bos taurus
Procedure, shortened: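 Helix–coil transition temperature shift of isolated helical DNA in solution. Modified procedure: 0.010 M phosphate buffer with 10⁻⁵ M EDTA, pH 7.0, plus 5% Me2SO to solubilize compound.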

[6] = system: L1210; test: Inhibition of DNA synthesis in mouse L1210 cells after 3 hrs by [3H]thymidine incorporation assay; assay type: functional; settings: L1210, 3 h, read-out: ED50 (the source's name)
Procedure, shortened: as §1

[7] = system: Salmonella typhimurium; test: Mutagenicity in Salmonella typhimurium TA1538 by Ames test in presence of S9 fraction; assay type: toxicity, organism-based; settings: salmonella enterica subsp. enterica serovar typhimurium
Procedure, shortened: (§2)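 Salmonella plate mutagenicity test; compounds tested at levels up to 1 μmol per plate.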

[8] = system: Salmonella typhimurium; test: Mutagenicity in Salmonella typhimurium TA1535 by Ames test in presence of S9 fraction; assay type: toxicity, organism-based; settings: salmonella enterica subsp. enterica serovar typhimurium
Procedure, shortened: as §2

[9] = system: Salmonella typhimurium; test: Mutagenicity in Salmonella typhimurium TA1536 by Ames test; assay type: toxicity, organism-based; settings: salmonella enterica subsp. enterica serovar typhimurium
Procedure, shortened: as §2

[10] = system: Salmonella typhimurium; test: Mutagenicity in Salmonella typhimurium TA1536 by Ames test in presence of S9 fraction; assay type: toxicity, organism-based; settings: salmonella enterica subsp. enterica serovar typhimurium
Procedure, shortened: as §2

[11] = system: Salmonella typhimurium; test: Mutagenicity in Salmonella typhimurium TA1535 by Ames test; assay type: toxicity, organism-based; settings: salmonella enterica subsp. enterica serovar typhimurium
Procedure, shortened: as §2

[12] = system: Salmonella typhimurium; test: Mutagenicity in Salmonella typhimurium TA1538 by Ames test; assay type: toxicity, organism-based; settings: salmonella enterica subsp. enterica serovar typhimurium
Procedure, shortened: as §2

[13] = system: Salmonella typhimurium; test: Mutagenicity in Salmonella typhimurium TA1537 by Ames test; assay type: toxicity, organism-based; settings: salmonella enterica subsp. enterica serovar typhimurium
Procedure, shortened: as §2

[14] = system: Salmonella typhimurium; test: Mutagenicity in Salmonella typhimurium TA1537 by Ames test in presence of S9 fraction; assay type: toxicity, organism-based; settings: salmonella enterica subsp. enterica serovar typhimurium
Procedure, shortened: as §2

| SMILES | EC50 [3] [µM] | ΔTm [5] [°C] | EC50 [6] [µM] | T/C [1] [%] | Activity [2] [mg/kg] | IC50 [4] [µM] | Activity [7] | Activity [8] | Activity [9] | Activity [10] | Activity [11] | Activity [12] | Activity [13] | Activity [14] |
| --- | --- | --- | --- | --- | --- | --- | --- | --- | --- | --- | --- | --- | --- | --- |
| CC(C)CCCCCCCCCCCCC(=O)N[C@@H]1[C@@H](O)[C@H](O)[C@@H](Nc2ncnc3[nH]cnc23)O[C@H]1C | > 1000 | 0.5 | > 1000 | < 125 | 0.5 | > 100 | Non-toxic | Non-toxic | Non-toxic | Non-toxic | Non-toxic | Non-toxic | Non-toxic | Non-toxic |
| CCCCCCCCCCCC(=O)NCC(=O)N[C@@H]1[C@@H](O)[C@H](O)[C@@H](Nc2ncnc3[nH]cnc23)O[C@H]1C | 18 |  | 29 | 137 | 1 | > 10 |  |  |  |  |  |  |  |  |
| CCOCCC(=O)NCC(=O)N[C@@H]1[C@@H](O)[C@H](O)[C@@H](Nc2ncnc3[nH]cnc23)O[C@H]1CO | > 1000 | 0.4 | > 1000 | < 125 | 3.1 | > 500 |  |  |  |  |  |  |  |  |
| CCCCCCCCCCCCCCCCC(NC(C)=O)C(=O)N[C@@H]1[C@@H](O)[C@H](O)[C@@H](Nc2ncnc3[nH]cnc23)O[C@H]1C (stereo partly specified) | > 1000 |  | > 1000 |  |  |  |  |  |  |  |  |  |  |  |
| CCOCCC(=O)NCC(=O)N[C@@H]1[C@@H](O)[C@H](O)[C@@H](Nc2ncnc3[nH]cnc23)O[C@H]1C | > 1000 |  | > 1000 | < 125 | 3.1 | > 500 |  |  |  |  |  |  |  |  |
| CCCCCC(=O)NCC(=O)N[C@@H]1[C@@H](O)[C@H](O)[C@@H](Nc2ncnc3[nH]cnc23)O[C@H]1C | > 1000 |  | > 1000 | < 125 | 0.5 | 250 | Non-toxic | Non-toxic | Non-toxic | Non-toxic | Non-toxic | Non-toxic | Non-toxic | Non-toxic |

These reach a lower EC50 [3]. Values come first.

| EC50 [3] [µM] | ΔTm [5] [°C] | EC50 [6] [µM] | SMILES | T/C [1] [%] | Activity [2] [mg/kg] | IC50 [4] [µM] | Activity [7] | Activity [8] | Activity [9] | Activity [10] | Activity [11] | Activity [12] | Activity [13] | Activity [14] |
| --- | --- | --- | --- | --- | --- | --- | --- | --- | --- | --- | --- | --- | --- | --- |
| 0.67 | 13.6 | 1.5 | COc1cccc2c1C(=O)c1c(O)c3c(c(O)c1C2=O)C[C@@](O)(C(=O)CO)C[C@@H]3O[C@H]1C[C@H](N)[C@H](O)[C@H](C)O1 [DOXORUBICIN] | 193 | 1 | 0.032 |  |  |  |  |  |  |  |  |
| 1 |  | 0.4 | CC(C)CCCCCCCCCCCCC(=O)NCC(=O)N[C@@H]1[C@@H](O)[C@H](O)[C@@H](Nc2ncnc3[nH]cnc23)O[C@H]1C(O)CO (stereo partly specified) | 154 | 0.5 | > 5 |  |  |  |  |  |  |  |  |
| 1.1 | 0.6 | 1.8 | CC(C)CCCCCCCCCCCCC(=O)NCC(=O)N[C@@H]1[C@@H](O)[C@H](O)[C@@H](Nc2ncnc3[nH]cnc23)O[C@H]1C | 160 | 1 | > 20 |  |  |  |  |  |  |  |  |
| 5.5 | 0.5 | 20 | CCCCCCCCCCCC(=O)NCC(=O)N[C@@H]1[C@@H](O)[C@H](O)[C@@H](Nc2ncnc3[nH]cnc23)O[C@H]1CO | 133 | 1 | 3 | Non-toxic | Non-toxic | Non-toxic | Non-toxic | Non-toxic | Non-toxic | Non-toxic | Non-toxic |
| 1.6 | 3.6 | 2.5 | CCCCCCCCCCCCCCCC(=O)NCC(=O)N[C@@H]1[C@@H](O)[C@H](O)[C@@H](Nc2ncnc3[nH]cnc23)O[C@H]1CO | 136 | 0.5 | > 100 |  |  |  |  |  |  |  |  |
| 0.69 | 1.7 | 1.6 | CC(C)CCCCCCCCCCCCC(=O)NCC(=O)N[C@@H]1[C@@H](O)[C@H](O)[C@@H](Nc2ncnc3[nH]cnc23)O[C@H]1CO | 149 | 0.5 | > 10 | Non-toxic | Non-toxic | Non-toxic | Non-toxic | Non-toxic | Non-toxic | Non-toxic | Non-toxic |
